Experimental data from ChEMBL document CHEMBL4177580, “New 5-HT1A, 5HT2A and 5HT2C receptor ligands containing a picolinic nucleus: Synthesis, in vitro and in vivo pharmacological evaluation” (Bioorg Med Chem, 2017).
Calls of active or inactive are those of the source. The calls are words filed in the database; no cut-off is given here.

Tests used:
[1] = biological target: T1, 5-hydroxytryptamine receptor 2A (Rattus norvegicus, UniProt P14842); assay: Displacement of [3H]ketanserin from serotonin 5-HT2A receptor in Sprague-Dawley rat brain cortex homogenates incubated for 15 mins by liquid scintillation spectrometry
[2] = biological target: T2, 5-hydroxytryptamine receptor 1A (Rattus norvegicus, UniProt P19327); assay: Displacement of [3H]-8-OH-DPAT from serotonin 5-HT1A receptor in Sprague-Dawley rat brain cortex homogenates incubated for 30 mins by liquid scintillation spectrometry
T2 sequence (P19327 whole entry): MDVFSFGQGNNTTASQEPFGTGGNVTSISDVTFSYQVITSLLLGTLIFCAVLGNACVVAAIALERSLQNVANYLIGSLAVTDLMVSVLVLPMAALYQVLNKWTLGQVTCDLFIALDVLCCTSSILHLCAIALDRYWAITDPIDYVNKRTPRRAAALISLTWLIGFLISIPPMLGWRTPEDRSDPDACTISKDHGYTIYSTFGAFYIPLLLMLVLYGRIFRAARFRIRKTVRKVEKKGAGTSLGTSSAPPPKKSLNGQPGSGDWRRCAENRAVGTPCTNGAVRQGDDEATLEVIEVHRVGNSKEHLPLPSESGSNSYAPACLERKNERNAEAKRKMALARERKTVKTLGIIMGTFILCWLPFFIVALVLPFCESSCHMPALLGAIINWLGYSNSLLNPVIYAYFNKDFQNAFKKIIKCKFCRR

[3] = biological target: T3, 5-hydroxytryptamine receptor 2C (Rattus norvegicus, UniProt P08909); assay: Displacement of [3H]mesulergine from serotonin 5-HT2C receptor in Sprague-Dawley rat brain cortex homogenates incubated for 15 mins by liquid scintillation spectrometry
T3 sequence (P08909 whole entry): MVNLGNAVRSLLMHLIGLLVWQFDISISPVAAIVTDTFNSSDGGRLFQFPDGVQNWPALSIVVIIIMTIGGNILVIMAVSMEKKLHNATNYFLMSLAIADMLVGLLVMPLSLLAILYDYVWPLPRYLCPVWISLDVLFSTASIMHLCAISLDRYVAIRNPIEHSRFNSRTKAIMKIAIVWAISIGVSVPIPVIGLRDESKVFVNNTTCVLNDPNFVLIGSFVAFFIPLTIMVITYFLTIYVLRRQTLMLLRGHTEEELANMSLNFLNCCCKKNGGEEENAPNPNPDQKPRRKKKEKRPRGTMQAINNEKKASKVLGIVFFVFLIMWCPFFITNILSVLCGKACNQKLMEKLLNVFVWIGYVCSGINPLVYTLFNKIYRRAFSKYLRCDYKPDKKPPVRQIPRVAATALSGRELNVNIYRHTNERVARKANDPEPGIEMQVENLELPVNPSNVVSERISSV

Mus musculus [4] = assay: In-vivo 5-HT1A receptor agonist activity in Swiss albino mouse assessed as induction of lower lip retraction by measuring lower lip retraction score at 1 mg/kg, ip dosed 15 mins before test; assay type: functional, organism-based
Mus musculus [5] = assay: Induction of hypothermia in Swiss albino mouse assessed as reduction in body temperature at 5 mg/kg, ip measured after 60 mins post dose; assay type: functional, organism-based
In short: (§1)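 Normothermic male Swiss albino mice. Rectal temperature was taken by thermistor thermometer over 180 min (60 min before to 120 min after injection). Initial temperature was the mean of the readings at 60 and 30 min predose. Later readings were at 30, 60, 90 and 120 min, with Δt = final − initial. Data are mean ± SEM, by two-way ANOVA with Bonferroni test.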

Mus musculus [6] = assay: Induction of hypothermia in Swiss albino mouse assessed as reduction in body temperature at 5 mg/kg, ip measured after 30 mins post dose; assay type: functional, organism-based; in short: as §1
[7] = biological target: 5-hydroxytryptamine receptor 2A (Rattus norvegicus) (UniProt P14842); assay: Antagonist activity at 5-HT2A receptor in Sprague-Dawley rat ielum assessed as reduction in 5-HT-evoked contraction relative to control; assay type: functional
[8] = biological target: 5-hydroxytryptamine receptor 2A (Rattus norvegicus) (UniProt P14842); assay: Agonist activity at 5-HT2A receptor in Sprague-Dawley rat ileum assessed as induction of contraction; assay type: functional
[9] = biological target: T1, 5-hydroxytryptamine receptor 2A; assay: Antagonist activity at 5-HT2A receptor in Sprague-Dawley rat ielum assessed as reduction in 5-HT-evoked contraction; assay type: functional
In short: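 Ileum segments from CO2-asphyxiated rats, longitudinal contractions recorded isotonically (0.5 g load) in 20 mL Krebs at 37°C gassed with 95% O2/5% CO2; 60 min equilibration, then three additions of 5-HT (10^-5 M) for stable control contractions. Compounds dissolved in DMSO (<0.01%), 10 min contact per concentration. IC50 (50% inhibition of 5-HT contraction) and Emax derived by curve fitting; mean (SEM).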

[10] = biological target: 5-hydroxytryptamine receptor 2A (Rattus norvegicus) (UniProt P14842); assay: Antagonist activity at 5-HT2A receptor in Sprague-Dawley rat ielum assessed as reduction in 5-HT-evoked contraction at 10 uM
[11] = biological target: 5-hydroxytryptamine receptor 2A (Rattus norvegicus) (UniProt P14842); settings: Sprague-Dawley, 0.1 uM
[12] = biological target: 5-hydroxytryptamine receptor 2A (Rattus norvegicus) (UniProt P14842); settings: Sprague-Dawley, 0.3 uM
Mus musculus [13] = assay: Antidepressant-like activity in Swiss albino mouse assessed as reduction in immobility time at 15 mg/kg, ip dosed 1 hr before test by forced swimming test; assay type: functional, organism-based
In short: (§2)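 Male Swiss albino mice (18-24 g). The reference drug was diluted in saline and given ip (10 ml/kg) 1 h before testing. Each mouse swam for 6 min in a cylinder (25 cm high, 10 cm diameter) holding 10 cm of water at 23-25°C. Immobility was timed over the last 4 min. Data are mean ± SEM, analysed by one-way ANOVA with Dunnett's test.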

Mus musculus [14] = assay: Antidepressant-like activity in Swiss albino mouse assessed as reduction in immobility time at 20 mg/kg, ip dosed 1 hr before test by forced swimming test; assay type: functional, organism-based; in short: as §2
Mus musculus [15] = assay: Anxiolytic-like activity in Swiss albino mouse assessed as increase in time spent in open arms at 5 mg/kg measured for 5 mins test period by elevated plus maze test; assay type: functional, organism-based
In short: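 Male Swiss albino mice (18-24 g) were tested in the elevated plus-maze by Lister's method. The reference drug was diluted in saline and given ip (10 ml/kg). Time in open arms was recorded. Results are mean ± SEM, analysed by one-way ANOVA and post hoc test, with the observer blind to treatment.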

5-hydroxytryptamine receptor 2A (Rattus norvegicus), sequence (P14842 whole entry): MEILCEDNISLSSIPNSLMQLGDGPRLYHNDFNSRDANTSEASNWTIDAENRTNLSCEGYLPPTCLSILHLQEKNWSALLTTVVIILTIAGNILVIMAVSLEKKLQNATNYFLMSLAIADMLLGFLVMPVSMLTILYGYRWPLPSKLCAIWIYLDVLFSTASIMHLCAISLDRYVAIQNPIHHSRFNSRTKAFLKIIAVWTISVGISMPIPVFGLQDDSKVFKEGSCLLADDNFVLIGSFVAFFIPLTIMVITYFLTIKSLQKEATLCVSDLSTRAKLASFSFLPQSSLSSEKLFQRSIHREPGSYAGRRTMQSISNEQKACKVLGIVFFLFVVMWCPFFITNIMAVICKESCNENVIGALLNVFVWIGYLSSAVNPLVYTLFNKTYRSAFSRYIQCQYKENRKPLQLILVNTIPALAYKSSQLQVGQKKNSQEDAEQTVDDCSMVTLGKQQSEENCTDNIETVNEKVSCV
T1 sequence (P14842 whole entry): as above

Compound | Ki [1] [nM] | Ki [2] [nM] | Ki [3] [nM] | other results
O=C(NCCN1CCN(c2ccccc2F)CC1)c1ccccn1 | > 10000 | 158 | > 10000 | –
CCOc1ccccc1N1CCN(CCNC(=O)c2ccccn2)CC1 | > 10000 | 55.4 | > 10000 | –
CCN(CC)C1CCc2cccc(O)c2C1 (stereo not given) | – | 0.8 | – | Activity (Mus musculus [4]): Active; Activity (Mus musculus [5]): Active; Activity (Mus musculus [6]): Active
O=C(NCCCN1CCN(C(c2ccc(F)cc2)c2ccc(F)cc2)CC1)c1ccccn1 | – | – | – | Emax [7]: 68.4%; Activity [8]: inactive; EC50 ([9]; read-out: EC50): 2040 nM
O=C(NCCN1CCN(C(c2ccccc2)c2ccc(Cl)cc2)CC1)c1ccccn1 (stereo not given) | 504 | 540 | 49.8 | –
O=C(NCCN1CCN(c2ccccn2)CC1)c1ccccn1 | > 10000 | 32.7 | > 10000 | –
O=C(NCCCN1CCN(c2ccc(Cl)cc2)CC1)c1ccccn1 | 371 | 68 | 39.7 | –
Cc1ccc(N(CC2=NCCN2)c2cccc(O)c2)cc1 | – | – | – | inhibition [10]: inactive
COc1ccc(N2CCN(CCNC(=O)c3ccccn3)CC2)cc1 | 9.33 | 138 | > 10000 | EC50 [9]: Not Active
O=C(NCCN1CCN(c2ccccc2Cl)CC1)c1ccccn1 | > 10000 | 412 | 268 | –
O=C(NCCN1CCN(c2cccc(C(F)(F)F)c2)CC1)c1ccccn1 | – | – | – | Emax [7]: 48.4%; Activity [8]: inactive; EC50 ([9]; read-out: EC50): 161 nM
O=C(NCCCN1CCN(c2ccccc2)CC1)c1ccccn1 | 277 | 104 | 111 | –
O=C(NCCN1CCN(C(=O)c2ccco2)CC1)c1ccccn1 | > 10000 | > 10000 | > 10000 | –
O=C(NCCCN1CCN(c2ccccc2F)CC1)c1ccccn1 | 327 | 230 | > 10000 | –
O=C(c1ccc(F)cc1)C1CCN(CCn2c(=O)[nH]c3ccccc3c2=O)CC1 | – | – | – | inhibition [11]: Active
Cc1cccc(N2CCN(CCNC(=O)c3ccccn3)CC2)c1C | > 10000 | 215 | > 10000 | –
O=C(NCCCN1CCN(c2ccccc2Cl)CC1)c1ccccn1 | 763 | 71.6 | 1050 | –
O=C(NCCCN1CCN(C(c2ccccc2)c2ccc(Cl)cc2)CC1)c1ccccn1 (stereo not given) | 725 | 443 | > 10000 | –
NC1=N[C@H](O)[C@H]2[C@H]3O[C@]4(O)O[C@@H]([C@H](O)[C@@]2(N1)[C@@H]4O)[C@]3(O)CO | – | – | – | inhibition [12]: inactive
O=C(NCCCN1CCN(c2ccc(Cl)c(Cl)c2)CC1)c1ccccn1 | 90.4 | 181 | 9.57 | Emax [7]: 26.7%; Activity [8]: inactive; EC50 ([9]; read-out: EC50): 770 nM
O=C(NCCCN1CCN(Cc2ccc3c(c2)OCO3)CC1)c1ccccn1 | – | > 10000 | > 10000 | Emax [7]: 75.5%; Activity [8]: inactive; EC50 ([9]; read-out: EC50): 6480 nM
O=C(NCCN1CCN(c2ccccc2)CC1)c1ccccn1 | 53.2 | 161 | > 10000 | EC50 [9]: Not Active

Compound | Ki [1] [nM] | Ki [2] [nM] | Ki [3] [nM] | other results
O=C(NCCN1CCN(c2cccc(Cl)c2)CC1)c1ccccn1 | 309 | 267 | 90.9 | –
COc1ccc(N2CCN(CCCNC(=O)c3ccccn3)CC2)cc1 | > 10000 | > 10000 | > 10000 | –
CN1[C@@H]2CC[C@H]1C[C@@H](OC(=O)C(CO)c1ccccc1)C2 (stereo not given in full) | – | – | – | inhibition [10]: inactive
O=C(NCCCN1CCN(c2ccccn2)CC1)c1ccccn1 | > 10000 | 495 | 140 | –
O=C(NCCCN1CCN(c2ccc(F)cc2)CC1)c1ccccn1 | 161 | > 10000 | 11.7 | –
O=C(NCCN1CCN(c2cccc3ccccc23)CC1)c1ccccn1 | 91.1 | 20.8 | 116 | –
O=C(NCCCN1CCN(C(=O)c2ccco2)CC1)c1ccccn1 | – | > 10000 | > 10000 | Emax [7]: 53.1%; Activity [8]: inactive; EC50 ([9]; read-out: EC50): 777 nM
CCOc1ccccc1N1CCN(CCCNC(=O)c2ccccn2)CC1 | 119 | 85.6 | 80 | –
O=C(NCCN1CCN(C(c2ccc(F)cc2)c2ccc(F)cc2)CC1)c1ccccn1 | – | > 10000 | – | –
N#Cc1ccccc1N1CCN(CCNC(=O)c2ccccn2)CC1 | 616 | 74.8 | > 10000 | –
O=C(NCCCN1CCN(c2cccc3ccccc23)CC1)c1ccccn1 | 213 | 44.1 | > 10000 | –
CNCCC(Oc1ccc(C(F)(F)F)cc1)c1ccccc1 (stereo not given) | – | – | – | Activity (Mus musculus [13]): Active; Activity (Mus musculus [14]): Active
O=C(NCCCN1CCN(c2cccc(Cl)c2)CC1)c1ccccn1 | 80.7 | 59.5 | 101 | –
O=C(NCCN1CCN(c2ccc(F)cc2)CC1)c1ccccn1 | 241 | 82 | 79.4 | –
Cc1cccc(N2CCN(CCCNC(=O)c3ccccn3)CC2)c1C | > 10000 | 88.7 | 105 | –
O=C(NCCCN1CCN(c2ncccn2)CC1)c1ccccn1 | 16.8 | 500 | > 10000 | Emax [7]: 32.1%; Activity [8]: inactive; EC50 ([9]; read-out: EC50): 828 nM
O=C1CC2(CCCC2)CC(=O)N1CCCCN1CCN(c2ncccn2)CC1 | – | – | – | Activity (Mus musculus [15]): Active
COc1ccccc1N1CCN(CCNC(=O)c2ccccn2)CC1 | 0.0224 | 599 | > 10000 | Emax [7]: 33.7%; Activity [8]: inactive; EC50 ([9]; read-out: EC50): 4250 nM
COc1ccccc1N1CCN(CCCNC(=O)c2ccccn2)CC1 | > 10000 | 40.1 | 128 | –
O=C(NCCN1CCN(Cc2ccc3c(c2)OCO3)CC1)c1ccccn1 | > 10000 | > 10000 | 61.2 | –
O=C(NCCCN1CCN(c2cccc(C(F)(F)F)c2)CC1)c1ccccn1 | > 10000 | 17.9 | > 10000 | –
N#Cc1ccccc1N1CCN(CCCNC(=O)c2ccccn2)CC1 | > 10000 | 108 | 128 | –
